# IDE act: human IDE activators in live cells, primary screen, fluorescence polarization, HEK cells, FAbeta-B substrate; activation, % at 5.96 µM; FAbeta-B cleavage; 0% vehicle, 100% cell-free pure enzyme wells; 0.073% of 340,000 active;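 active = activation above the mean of all tested compounds plus 3 SD, set per screening campaign, cut at about 17% in these data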
# CSN deneddyl inh: inhibitors of CSN-mediated cullin deneddylation, primary screen, biochemical, fluorescence polarization, uHTS; Purified CSN, SCF-Nedd8-OG deneddylation; inhibition, % at 12.5 µM; 0.38% of 360,000 active;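 active = pattern-corrected inhibition above about 35%, with an unprinted fluorescence ratio check between 0.5 and 1.5, limit read from the data, passing the limit was not always enough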;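 also: 0% = enzyme with substrate and 100% = substrate without enzyme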
#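 Assay system: HEK293T-derived human Csn5 enzyme; quantity: 0.24 nM enzyme; medium: Tris/NaCl/DTT buffer, pH 7.5; also added: substrate SCFSkp2-Nedd8OG, 10 nM; doses: 12.5 µM compound; schedule: 90 min reaction at room temperature; signal: FP; read-out: % inhibition of substrate cleavage by Csn5; benchmarks: substrate-only high control, full reaction low control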
# HNF4A DNA FP: change in binding of human HNF4A to DNA, primary screen, biochemical, fluorescence polarization, FITC-DNA | AID 1224865, 2016 | 1 h | Hepatocyte nuclear factor 4-alpha (Homo sapiens), P41235 | activity change, % at 10 µM | 0.3% of 360,000 active; in the data active = activity change above about 30%, passing the limit was not always enough
# TPT1 inhibitor: Candida albicans TPT1 enzyme inhibitors, primary screen, biochemical, fluorescence polarization; AID 1962, 2009; tRNA 2'-phosphotransferase TPT1 (Candida albicans SC5314); inhibition, % at 5 µM; 0.81% of 300,000 active; recombinant caTPT1, FP RNA substrate dephosphorylation;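 active = inhibition above the mean of all tested compounds plus 3 SD, set per screening campaign, cut at about 24% in these data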;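 also: plate controls were DMSO alone for no effect and ferristatin control at 100 nM for full effect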
# Rpn11 inh: Rpn11 (PSMD14) deubiquitinase inhibitors, primary screen, biochemical, fluorescence polarization, uHTS; human 26S proteasome, Ub4-pepOG fluorescence polarization; 20S core pre-blocked with epoxomicin; 26S proteasome non-ATPase regulatory subunit 14 (Homo sapiens), O00487; 0.59% of 360,000 active; inhibition, % at 20 µM; AID 588493, 2011;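 active = inhibition at 20 µM, scaled to each plate's controls, above about 33%, limit read from the data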
# Target sequence (O00487 whole entry, looked up): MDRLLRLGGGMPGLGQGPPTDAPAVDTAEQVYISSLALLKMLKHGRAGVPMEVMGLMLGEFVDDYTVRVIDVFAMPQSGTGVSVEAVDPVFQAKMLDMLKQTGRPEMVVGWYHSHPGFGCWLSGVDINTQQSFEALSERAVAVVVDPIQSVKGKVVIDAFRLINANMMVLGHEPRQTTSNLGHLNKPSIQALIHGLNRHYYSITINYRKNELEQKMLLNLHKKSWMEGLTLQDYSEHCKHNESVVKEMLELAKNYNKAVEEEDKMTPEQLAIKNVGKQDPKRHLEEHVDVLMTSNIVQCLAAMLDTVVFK
# IDE cell inh: human IDE inhibitors in live cells, primary screen, fluorescence polarization, HEK cells, FAbetaB substrate. 0.41% of 320,000 active. inhibition, % at 5.59 µM. Insulin-degrading enzyme (Homo sapiens), P14735. FAbetaB cleavage;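 active = percent inhibition above the average of all tested compounds plus 3 SD, set per screening campaign, cut at about 16% in these data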;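 also: IDE supplied by intact live HEK cells; FP after avidin binding of uncleaved biotin substrate so inhibition keeps polarization high; 0% = DMSO wells and 100% = 60 µM reference IDE inhibitor Ii1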
# * hit, by the source's call; · = no result shown. In the library only some 1.7% were active in any assay of this set; here they are far more common.
SMILES,IDE act,CSN deneddyl inh,HNF4A DNA FP,TPT1 inhibitor,Rpn11 inh,IDE cell inh
Cc1ccc(Nc2cccccc2=O)cc1,7,4,-1,-2,-9,-1
C=Cc1ccc(Cn2c(=O)n(CCCOC)c(=O)c3sccc32)cc1,-1,1,-2,-4,3,1
O=[N+]([O-])c1ccc(NN=Cc2cccc3ccccc23)nc1,3,23,35*,·,·,·
c1ccc(CSc2nnc(-c3ccco3)o2)cc1,0,-6,-1,1,-1,3
COc1cc(/C=C2\SC(=Nc3ccc(O)cc3)NC2=O)cc(OC)c1OC,·,·,·,0,·,-3
CN(C)CCCN(C(=O)COc1ccc(Cl)cc1)c1nc2ccc(F)cc2s1,18*,15,1,-2,2,8
N#CCCn1cc(/C=N/NC(N)=S)c(-c2ccccc2)n1,5,107*,-3,1,-3,-4
COC(=O)c1c(C)[nH]c(O)c1C=Nc1ccc(Oc2ccccc2)cc1,3,90*,17,2,34,4
C#CCOCCOCCOCCNc1nc(N2CCN(C(=O)CCCCCCCCCCNC(=O)Cn3cc(CCCCCN)nn3)CC2)nc(N2CCN(C(=O)CCCCCCCCCCNC(=O)[C@H]([C@@H](C)CC)n3cc(CCCCN=C(N)N)nn3)CC2)n1,42*,100*,117,-3,41*,4
Cc1ccc(S(=O)(=O)N2C(=O)/C(=C3\SC(=S)NC3=O)c3ccccc32)cc1,·,·,·,1,·,3
CCOC(=O)C1=C(O)/C(=C\c2ccc(CNC(=O)C(=O)Nc3ccccc3)o2)N=C1C,-5,41*,1,5,19,3
Cc1ccc(NC(=O)CN2C(=O)NC3(CCCC3)C2=O)cc1S(=O)(=O)N1CCCCC1,8,2,-1,·,-7,-2
Cc1cc(NC(=O)/C(C#N)=C\c2ccc(-c3ccc(SC(F)F)cc3)o2)n(-c2ccccc2)n1,5,81*,163,·,·,·
CC1(C(=O)NS(=O)(=O)Cc2cccc(Cl)c2)CCN1C(=O)Cc1cccs1 (stereo not given),·,71*,4,·,-6,·
CC1(C)C(/C=C/C=C/C=C/C=C2\N(CCCCS(=O)(=O)O)c3ccc4ccccc4c3C2(C)C)=[N+](CCCCS(=O)(=O)[O-])c2ccc3ccccc3c21,-9,83,-25,75*,27,21*
N#Cc1c(NC(=O)c2ccccc2Cl)n(Cc2ccccc2)c2nc3ccccc3nc12,-4,74*,73*,17,55*,-3
Cc1cc(-c2n[nH]c(=S)n2/N=C/c2ccc(Br)s2)n[nH]1,-5,4,1,3,-1,2
Cc1cc(C(=O)N[C@H](c2ccccc2)[C@@]2(C)C[C@@H]2[C@@H](C)C(=O)Nc2ccc3ccccc3c2)n(C)n1,2,-2,-4,-2,-1,11
COc1ccc(NC(=O)c2cc([N+](=O)[O-])ccc2O)cc1,22*,-4,11,1,-2,3
CC(C)C[C@H]1CNC(=S)N1C[C@H]1CCCN1C[C@H](CC(C)C)N1C[C@H](Cc2ccc(O)cc2)N(CC2CCCCCC2)C1=S,·,-3,1,·,4,·
OC(CNCC1CCCO1)Cn1c2ccc(Cl)cc2c2cc(Cl)ccc21 (stereo not given),6,2,-3,-4,3,-4
Nc1nc(Nc2ccccc2)nc2ccccc12,2,3,0,-7,-6,3
Cc1cc(Br)cc2c(C(=O)NCC3CCCO3)cc(-c3ccccc3)nc12 (stereo not given),2,2,-2,-1,6,2
O=C1NC(=O)/C(=C\c2ccc(OCc3cnc(Cl)s3)cc2)S1,4,37*,-6,0,23,-1
CCOC(=O)c1cn(CC(=O)Nc2cccc(F)c2)nn1,-3,1,0,-2,-6,2
CCn1cc(/C=C(\NC(=O)c2cc(OC)c(OC)c(OC)c2)C(=O)N2CCOCC2)c2ccccc21,·,-3,-2,·,-3,·
